Columns and labels:
Cytochrome P450 3A4 = Cytochrome P450 3A4 (Homo sapiens, UniProt P08684); experiment: Inhibition of CYP3A4 at 25 uM; format: ADME
Outline: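 Inhibition of CYP isozymes was tested up to a highest concentration of 25 µM.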

[1] = target: T1, NAD-dependent protein deacetylase sirtuin-1 (Homo sapiens) (UniProt Q96EB6); experiment: Activation of human SIRT1 expressed in Escherichia coli BL21Start assessed as concentration required to increase 50% enzyme activity by mass spectrometry assay
T1 sequence (whole entry): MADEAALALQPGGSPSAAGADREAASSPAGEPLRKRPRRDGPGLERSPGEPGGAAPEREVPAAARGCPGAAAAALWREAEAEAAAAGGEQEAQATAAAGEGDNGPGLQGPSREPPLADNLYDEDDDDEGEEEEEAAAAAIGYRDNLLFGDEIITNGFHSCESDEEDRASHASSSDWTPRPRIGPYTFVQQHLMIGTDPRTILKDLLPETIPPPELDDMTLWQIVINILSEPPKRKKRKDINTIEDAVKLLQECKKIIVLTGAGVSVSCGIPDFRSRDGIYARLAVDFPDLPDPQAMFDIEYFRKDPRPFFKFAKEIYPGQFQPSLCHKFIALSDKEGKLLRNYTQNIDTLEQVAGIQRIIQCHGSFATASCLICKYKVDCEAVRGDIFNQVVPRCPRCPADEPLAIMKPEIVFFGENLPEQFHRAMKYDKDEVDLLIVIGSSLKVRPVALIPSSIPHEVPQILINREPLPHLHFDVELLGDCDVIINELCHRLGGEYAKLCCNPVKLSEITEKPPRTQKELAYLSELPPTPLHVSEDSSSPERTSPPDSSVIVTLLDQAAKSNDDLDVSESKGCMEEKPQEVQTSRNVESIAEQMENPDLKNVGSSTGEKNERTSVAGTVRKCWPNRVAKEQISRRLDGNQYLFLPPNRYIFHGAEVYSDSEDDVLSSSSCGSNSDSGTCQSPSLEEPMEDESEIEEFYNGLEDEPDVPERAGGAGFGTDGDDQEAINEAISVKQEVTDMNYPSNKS
Outline: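 Truncated SIRT1 was expressed in E. coli BL21Start (DE3) and purified on Ni2+ chelate. Reaction: 10 nM enzyme, 0.5 µM biotinylated, fluorophore-tagged p53-derived 20-mer acetyl-lysine peptide and 120 µM NAD+, in 50 mM Tris-acetate pH 8 with NaCl, KCl, MgCl2, 5 mM DTT and 0.05% BSA; DMSO vehicle; 25 min at 25 °C. Stopped with formic acid/nicotinamide; acetylated versus deacetylated peptide read by mass spectrometry. EC1.5 is the concentration raising activity by 50%, the mean of three titration curves.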

Sequence of Cytochrome P450 3A4 (P08684 whole entry): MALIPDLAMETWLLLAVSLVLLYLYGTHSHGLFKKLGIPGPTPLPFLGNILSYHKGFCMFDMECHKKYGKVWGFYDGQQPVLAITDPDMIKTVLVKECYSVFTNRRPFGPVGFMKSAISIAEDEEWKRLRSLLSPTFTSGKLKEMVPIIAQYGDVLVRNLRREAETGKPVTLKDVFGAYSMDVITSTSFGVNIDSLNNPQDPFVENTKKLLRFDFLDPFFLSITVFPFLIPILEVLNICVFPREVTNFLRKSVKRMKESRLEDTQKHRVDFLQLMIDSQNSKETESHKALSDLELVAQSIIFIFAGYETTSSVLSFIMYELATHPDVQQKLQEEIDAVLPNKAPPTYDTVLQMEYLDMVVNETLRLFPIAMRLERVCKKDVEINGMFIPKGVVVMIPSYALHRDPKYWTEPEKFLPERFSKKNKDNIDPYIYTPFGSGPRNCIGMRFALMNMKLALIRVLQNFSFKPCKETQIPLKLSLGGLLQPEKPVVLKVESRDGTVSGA

Activity (Cytochrome P450 3A4): Not Active
Activity [1]: 0.16 µM
SMILES: O=C(Nc1ccccc1-c1cn2c(CN3CCNCC3)csc2n1)c1cnc2ccccc2n1

From ChEMBL document CHEMBL1140923, “Discovery of imidazo[1,2-b]thiazole derivatives as novel SIRT1 activators” (J Med Chem, 2009)
